Screening results as filed in PubChem.
The sample as a whole holds a higher share of hits than the screen did.
YB-1 expr inh – inhibitors of YB-1 gene expression, primary screen, cell-based, fluorescence | delta delta Cp (YB-1 minus CDIP) (no concentration beside the values) | AID 434959, 2010 | 0.37% of 30,000 active | U2OS, qRT-PCR YB-1 vs CDIP delta delta Cp, 16 h; active compounds read high; zero = DMSO, each unit about twofold;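 active = delta delta Cp rounded down to an integer at or above 3, about 3 SD of DMSO wells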;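 note: higher means less YB-1 transcript or more CDIP transcript relative to DMSO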
T cruzi HTS – inhibitors of intracellular Trypanosoma cruzi, primary screen, cell-based, plate reader, single point, set 2 | AID 651903, 2012 | activity score (inhibition), % at 5.01 µM | 4.9% of 22,000 active | intracellular Trypanosoma cruzi in host cells; in the data active = activity score above about 55%;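 note: parasites and compound incubated about four days before reading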
INS-1E ATP HTS – protection of INS-1E cells from cytokine death, primary screen, ATP luminescence, single point. INS-1E cytokine-induced death, 48 h; normalised: neutral wells 0, positive control 100. 0.1% of 20,000 active. protection from cytokine-induced ATP loss, % at 10 µM;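 active = mean replicate protection from cytokine-induced ATP loss at least 50% and at least 75% of replicates each reaching 50%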
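assay system = INS-1E rat insulinoma cells | amount = 8000 cells per well | medium = phenol-red-free RPMI with 5% fetal bovine serum | doses = one compound concentration, pin transfer | timing = 48 h cytokine plus compound treatment, 10 min reagent incubation | also added = IL-1β, TNF-α and IFN-γ cytokine mix | signal = CellTiter-Glo luminescence measuring cellular ATP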
Hits are given with their value; – = inactive; ? = inconclusive; · = not tested or not shown.

SMILES	YB-1 expr inh	T cruzi HTS	INS-1E ATP HTS
C[C@H]1CN([C@@H](C)CO)C(=O)Cc2cc(NC(=O)Cc3ccccc3)ccc2O[C@@H]1CN(C)Cc1ccc(C(F)(F)F)cc1	–	58.3	–
C[C@H]1CN([C@@H](C)CO)C(=O)CCCn2cc(nn2)CO[C@@H]1CN(C)Cc1ccc(Oc2ccccc2)cc1	–	–	·
COc1ccc(NC(=O)Nc2cccc3c2O[C@H](CN(C)Cc2ccc(C(F)(F)F)cc2)[C@H](C)CN([C@@H](C)CO)C3=O)cc1	–	–	–
C[C@H](CO)N1C[C@H](C)[C@@H](CN(C)Cc2ccc(Oc3ccccc3)cc2)OCc2cnnn2CCCC1=O	–	82.9	·
C[C@@H]1CN([C@H](C)CO)C(=O)CCCn2nncc2CO[C@H]1CN(C)Cc1ccc(-c2ccccc2)cc1	–	–	–
Cc1noc(C)c1S(=O)(=O)N(C)C[C@@H]1Oc2ccc(NS(=O)(=O)c3ccc(Cl)cc3)cc2CC(=O)N([C@H](C)CO)C[C@@H]1C	–	–	–
COc1ccc(S(=O)(=O)Nc2ccc3c(c2)CC(=O)N([C@@H](C)CO)C[C@@H](C)[C@@H](CN(C)Cc2ccc(C(F)(F)F)cc2)O3)cc1	–	80	–
C[C@H](CO)N1C[C@H](C)[C@H](CN(C)S(C)(=O)=O)Oc2c(NC(=O)c3cnccn3)cccc2C1=O	4.7	–	–
Cc1c(Br)c(C(F)(F)F)nn1CC(=O)N1CCOCC1	–	·	·
C[C@@H]1CN([C@@H](C)CO)C(=O)CCCn2cc(nn2)CO[C@@H]1CN(C)S(=O)(=O)c1cn(C)cn1	–	–	·
C[C@@H]1CN([C@H](C)CO)C(=O)c2cc(NS(=O)(=O)c3ccc(F)cc3)ccc2O[C@@H]1CN(C)C(=O)NC1CCCCC1	–	–	–
C[C@H]1CN([C@@H](C)CO)C(=O)CCCn2nncc2CO[C@H]1CN(C)Cc1ccc(Oc2ccccc2)cc1	–	–	·
C[C@@H]1CN([C@@H](C)CO)C(=O)c2cccc(NS(C)(=O)=O)c2O[C@@H]1CN(C)S(C)(=O)=O	–	–	–
C[C@@H]1CN([C@@H](C)CO)C(=O)Cc2cc(NC(=O)NC3CCCCC3)ccc2O[C@@H]1CN(C)Cc1ccc(Oc2ccccc2)cc1	–	–	–
COc1ccc(CN(C)C[C@H]2Oc3ccc(NS(=O)(=O)c4ccc(C)cc4)cc3CC(=O)N([C@H](C)CO)C[C@H]2C)cc1	–	?	–
C[C@H](CO)N1C[C@H](C)[C@@H](CN(C)Cc2ccc(Oc3ccccc3)cc2)Oc2c(NS(=O)(=O)c3ccc(Cl)cc3)cccc2C1=O	–	64.9	–
C[C@@H]1CN([C@H](C)CO)C(=O)c2cccc(NC(=O)Nc3ccccc3)c2O[C@@H]1CN(C)Cc1ccc(Cl)c(Cl)c1	–	–	–
COc1ccc(S(=O)(=O)Nc2ccc3c(c2)CC(=O)N([C@H](C)CO)C[C@@H](C)[C@@H](CN(C)Cc2ccccc2)O3)cc1	–	63	–
CC1(C)C(=S)NC(c2ccccc2)N1O (stereo not given)	–	·	·
C[C@H]1CN([C@@H](C)CO)C(=O)c2cccc(NC(=O)C3CC3)c2O[C@H]1CN(C)Cc1ccc(Oc2ccccc2)cc1	–	–	–
COc1ccc(CN(C)C[C@@H]2Oc3ccc(NC(=O)NC4CCCCC4)cc3CC(=O)N([C@H](C)CO)C[C@H]2C)cc1	6.7	–	–
CN(C)S(=O)(=O)c1ccc(C(=O)Nc2nc3c(s2)CCc2ccccc2-3)cc1	–	·	·
COc1ccc(CN(C)C[C@@H]2Oc3ccc(NS(=O)(=O)c4ccc(F)cc4)cc3CC(=O)N([C@H](C)CO)C[C@H]2C)cc1	–	–	–
C[C@@H]1CCCCO[C@H](CN(C)CC2CCCCC2)[C@@H](C)CN([C@H](C)CO)C(=O)c2cc(NC(=O)Nc3ccc4c(c3)OCO4)ccc2O1	–	79	–
O=C(CCCCC(=O)N/N=C/c1ccc2ccccc2c1)NO	–	–	73.2
SMILES	YB-1 expr inh	T cruzi HTS	INS-1E ATP HTS
C[C@@H]1CN([C@@H](C)CO)C(=O)c2cccc(NC(=O)Nc3ccccc3)c2O[C@H]1CN(C)Cc1ccc(Cl)c(Cl)c1	–	59	–
C[C@@H]1CN([C@H](C)CO)C(=O)Cc2cc(NC(=O)Cc3ccccc3)ccc2O[C@H]1CN(C)Cc1ccc2c(c1)OCO2	–	–	–
C[C@@H]1CCCCO[C@H](CN(C)Cc2ccc3c(c2)OCO3)[C@@H](C)CN([C@H](C)CO)C(=O)c2cc(NC(=O)Nc3ccc(C(F)(F)F)cc3)ccc2O1	–	78	–
C[C@@H]1CN([C@H](C)CO)C(=O)c2cc(NC(=O)Nc3ccc(C(F)(F)F)cc3)ccc2O[C@@H]1CN(C)C(=O)Nc1ccc(C(F)(F)F)cc1	–	–	–
CCc1cccc(CC)c1NC(=O)COc1ccccc1C(=O)N1CCOCC1	–	·	·
C[C@@H]1CCCCO[C@H](CN(C)CC2CCCCC2)[C@@H](C)CN([C@H](C)CO)C(=O)c2cc(NC(=O)Nc3ccc(C(F)(F)F)cc3)ccc2O1	–	70	–
C[C@@H]1CN([C@@H](C)CO)C(=O)Cc2cc(NC(=O)Cc3ccccc3)ccc2O[C@@H]1CN(C)C(=O)Nc1ccc(C(F)(F)F)cc1	–	–	–
CCC(C)N1CCC2(CC1)N=c1c(c3c4c5c(C)c(O)c3c(O)c1=NC(=O)/C(C)=C\C=C[C@H](C)[C@H](O)[C@@H](C)[C@@H](O)[C@@H](C)[C@H](OC(C)=O)[C@H](C)[C@@H](OC)/C=C\O[C@@](C)(O5)C4=O)N2 (stereo not given in full)	–	·	·
C[C@H]1CN([C@@H](C)CO)C(=O)c2cccc(NC(=O)Nc3ccc(F)cc3)c2O[C@H]1CN(C)Cc1ccc(-c2ccccc2)cc1	–	–	–
COc1ccc(CN(C)C[C@@H]2Oc3ccc(NC(=O)CCN4CCOCC4)cc3C(=O)N([C@@H](C)CO)C[C@H]2C)cc1	–	–	–
Cc1ccc(-c2nn3c(=O)c4ccccc4nc3c3ccccc23)cc1	–	·	·
C[C@H](CO)N1C[C@H](C)[C@@H](CN(C)Cc2ccc(C(F)(F)F)cc2)OCc2cnnn2CCCC1=O	–	60.6	·
O=C(N/N=C/c1cc(Cl)cc(Cl)c1O)c1ccccn1	–	71.0	–
CC(C)NC(=O)Nc1ccc2c(c1)C(=O)N([C@H](C)CO)C[C@H](C)[C@H](CN(C)Cc1ccc3c(c1)OCO3)OCCCC[C@@H](C)O2	–	–	–
COc1ccc(S(=O)(=O)Nc2ccc3c(c2)CC(=O)N([C@H](C)CO)C[C@@H](C)[C@H](CN(C)Cc2ccc(C(F)(F)F)cc2)O3)cc1	–	?	–
CCN(CC)c1nc2ccccc2c(=O)s1	–	·	·
Cc1cc(C(=O)Nc2cccc3c2O[C@H](CN(C)Cc2ccc(C(=O)Nc4ccccc4N)cc2)[C@H](C)CN([C@H](C)CO)C3=O)n(C)n1	–	63.4	–
C[C@@H]1CN([C@H](C)CO)C(=O)Cc2cc(NS(=O)(=O)c3ccc(F)cc3)ccc2O[C@@H]1CN(C)C(=O)Nc1ccccc1	–	–	–
C[C@@H]1CN([C@H](C)CO)C(=O)Cc2cc(NC(=O)NC3CCCCC3)ccc2O[C@H]1CN(C)Cc1ccc(-c2ccccc2)cc1	–	75	–
